From ChEMBL document CHEMBL1938286, “A concise synthesis of viscolin, and its anti-inflammatory effects through the suppression of iNOS, COX-2, ERK phosphorylation and proinflammatory cytokines expressions” (Eur J Med Chem, 2012)
Active and inactive are the calls of the source. The rule behind the calls is not given here.

Assays:
Mus musculus [1] = test: Antiinflammatory activity in ICR mouse assessed as inhibition of carrageenan-induced hind paw edema at 8 mg/kg, ip measured after 4 hrs; format: functional, organism-based; set-up: dose 8 mg/kg
Mus musculus [2] = test: Antiinflammatory activity in ICR mouse assessed as inhibition of carrageenan-induced hind paw edema at 8 mg/kg, ip measured after 5 hrs; format: functional, organism-based; set-up: dose 8 mg/kg
Mus musculus [3] = test: Antioxidant activity in carrageenan-stimulated ICR mouse assessed as increase in SOD activity at 8 mg/kg, ip measured after 5 hrs; format: functional; details: route intraperitoneal
Method in brief: (§1)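 Male ICR mice (n = 6 per group) received the drug 30 min before intraplantar carrageenan, and paw tissue was taken at the 5th hr. Total SOD was measured by inhibition of cytochrome c reduction, CAT by Aebi's method, and cytosolic GPx by Paglia–Valentine. Activities are in U/mg protein, given as mean ± SEM.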

Mus musculus [4] = test: Antioxidant activity in carrageenan-stimulated ICR mouse assessed as increase in GPx activity at 2 mg/kg, ip measured after 5 hrs; format: functional; details: route intraperitoneal; method in brief: as §1
Mus musculus [5] = test: Antioxidant activity in carrageenan-stimulated ICR mouse assessed as increase in GPx activity at 4 mg/kg, ip measured after 5 hrs; format: functional; details: route intraperitoneal; method in brief: as §1
Mus musculus [6] = test: Antioxidant activity in carrageenan-stimulated ICR mouse assessed as increase in GPx activity at 8 mg/kg, ip measured after 5 hrs; format: functional; details: route intraperitoneal; method in brief: as §1
Mus musculus [7] = test: Down regulation of COX-2 protein expression in carrageenan-stimulated ICR mouse at 8 mg/kg, ip measured after 5 hrs by Western blot analysis; format: functional; details: route intraperitoneal
Method in brief: (§2)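 Male ICR mice (18–25 g, n = 6 per group) received intraplantar carrageenan. Paw tissue was taken 5 h after carrageenan. Lysates were made in RIPA buffer and 30 µg protein run on SDS-PAGE/PVDF immunoblot with ECL detection. Band intensities were quantified relative to the carrageenan-alone group across three independent experiments.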

Mus musculus [8] = test: Down regulation of iNOS protein expression in carrageenan-stimulated ICR mouse at 8 mg/kg, ip measured after 5 hrs by Western blot analysis; format: functional; details: route intraperitoneal; method in brief: as §2
Mus musculus [9] = test: Antiinflammatory activity in ICR mouse assessed as decrease in carrageenan-induced inflammatory response at 8 mg/kg, ip measured after 5 hrs; format: functional, organism-based; set-up: dose 8 mg/kg
Method in brief: (§3)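 Male ICR mice were dosed 30 min before intraplantar carrageenan, and paw biopsies were taken 5 h later. Tissue was fixed in Dietric solution for 1 week at room temperature, dehydrated in graded ethanol and paraffin-embedded. 7-thickness sections were stained with hematoxylin–eosin or Van Gieson and examined by light microscopy.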

Mus musculus [10] = test: Antiinflammatory activity in carrageenan-stimulated ICR mouse assessed as decrease in number of inflammatory cells at 8 mg/kg, ip measured after 5 hrs; format: functional, organism-based; set-up: dose 8 mg/kg; method in brief: as §3
Mus musculus [11] = test: Antiinflammatory activity in carrageenan-stimulated ICR mouse assessed as vascular localization of inflammatory cells at 8 mg/kg, ip measured after 5 hrs; format: functional, organism-based; set-up: dose 8 mg/kg; method in brief: as §3
Mus musculus [12] = test: Antiinflammatory activity in carrageenan-stimulated ICR mouse assessed as effect on shape of collagen fiber at 8 mg/kg, ip measured after 5 hrs; format: functional, organism-based; set-up: dose 8 mg/kg; method in brief: as §3
Mus musculus [13] = test: Antiinflammatory activity in carrageenan-stimulated ICR mouse assessed as decrease in intercellular spaces at 8 mg/kg, ip measured after 5 hrs; format: functional, organism-based; set-up: dose 8 mg/kg; method in brief: as §3
Mus musculus [14] = test: Antiinflammatory activity in carrageenan-stimulated ICR mouse assessed as effect on connective tissue damage at 8 mg/kg, ip measured after 5 hrs; format: functional, organism-based; set-up: dose 8 mg/kg; method in brief: as §3
Mus musculus [15] = test: Antiinflammatory activity in carrageenan-stimulated ICR mouse assessed as decrease in neutrophil number at 8 mg/kg, ip measured after 5 hrs; format: functional, organism-based; set-up: dose 8 mg/kg; method in brief: as §3
Mus musculus [16] = test: Antiinflammatory activity in carrageenan-stimulated ICR mouse assessed as reduction in iNOS immunoreactive cells at 8 mg/kg, ip measured after 5 hrs; format: functional, organism-based; set-up: dose 8 mg/kg
Mus musculus [17] = test: Antiinflammatory activity in carrageenan-stimulated ICR mouse assessed as reduction in COX2 immunoreactive cells at 8 mg/kg, ip measured after 5 hrs; format: functional, organism-based; set-up: dose 8 mg/kg
Mus musculus [18] = test: Antiinflammatory activity in carrageenan-stimulated ICR mouse assessed as decrease in cellular infiltration to intercellular spaces at 8 mg/kg, ip measured after 5 hrs; format: functional, organism-based; set-up: dose 8 mg/kg; method in brief: as §3
RAW264.7 [19] = test: Antiinflammatory activity in mouse RAW264.7 cells assessed as inhibition of LPS-induced PGE2 production administered 1 hr before LPS challenge measured after 24 hrs by ELISA
RAW264.7 [20] = test: Antiinflammatory activity in mouse RAW264.7 cells assessed as inhibition of LPS-induced TNFalpha production administered 1 hr before LPS challenge measured after 24 hrs by ELISA
RAW264.7 [21] = test: Antiinflammatory activity in mouse RAW264.7 cells assessed as inhibition of LPS-induced PGE2 production at 10 uM administered 1 hr before LPS challenge measured after 24 hrs by ELISA
RAW264.7 [22] = test: Antiinflammatory activity in mouse RAW264.7 cells assessed as inhibition of LPS-induced PGE2 production at 20 uM administered 1 hr before LPS challenge measured after 24 hrs by ELISA
RAW264.7 [23] = test: Antiinflammatory activity in mouse RAW264.7 cells assessed as inhibition of LPS-induced TNFalpha production at 5 uM administered 1 hr before LPS challenge measured after 24 hrs by ELISA
RAW264.7 [24] = test: Antiinflammatory activity in mouse RAW264.7 cells assessed as inhibition of LPS-induced TNFalpha production at 10 uM administered 1 hr before LPS challenge measured after 24 hrs by ELISA
RAW264.7 [25] = test: Antiinflammatory activity in mouse RAW264.7 cells assessed as inhibition of LPS-induced TNFalpha production at 20 uM administered 1 hr before LPS challenge measured after 24 hrs by ELISA

Question: How did the Activity (Mus musculus [1]) turn out when `COc1cc(CCCc2c(OC)cc(O)c(OC)c2OC)ccc1O` [VISCOLIN] was run?
Answer: The Activity was “Active”.

Question: And the Activity (Mus musculus [2])?
Answer: The Activity was “Active”.

Question: And the Activity (Mus musculus [3])?
Answer: Its Activity is 4.08 U/mg.

Question: What about the Activity (Mus musculus [4]) of the same molecule?
Answer: Its Activity is 8.64 U/mg.

Question: And the Activity (Mus musculus [5])?
Answer: Its Activity is 10.97 U/mg.

Question: And the Activity (Mus musculus [6])?
Answer: The Activity was 11.54 U/mg.

Question: And the Activity (Mus musculus [7])?
Answer: The Activity was 76.2%.

Question: What about the Activity (Mus musculus [8]) of the same molecule?
Answer: The Activity was 63.6%.

Question: And the Activity (Mus musculus [9])?
Answer: Its Activity is “Active”.

Question: What about the Activity (Mus musculus [10]) of the same molecule?
Answer: The Activity was “Active”.

Question: And the Activity (Mus musculus [11])?
Answer: The Activity was “Active”.

Question: And the Activity (Mus musculus [12])?
Answer: The Activity was “Active”.

Question: And the Activity (Mus musculus [13])?
Answer: The Activity was “Active”.

Question: And the Activity (Mus musculus [14])?
Answer: The Activity was “Active”.

Question: And the Activity (Mus musculus [15])?
Answer: The Activity was “Active”.

Question: And the Activity (Mus musculus [16])?
Answer: The Activity was “Active”.

Question: What about the Activity (Mus musculus [17]) of the same molecule?
Answer: The Activity was “Active”.

Question: And the Activity (Mus musculus [18])?
Answer: Its Activity is “Active”.

Question: And the IC50 (RAW264.7 [19])?
Answer: The IC50 was 14.4 µM.

Question: What about the Activity (RAW264.7 [20]) of the same molecule?
Answer: The Activity was “Dose-dependent effect”.

Question: And the IC50 (RAW264.7 [20])?
Answer: Its IC50 is 17.3 µM.

Question: And the Activity (RAW264.7 [21])?
Answer: Its Activity is “Active”.

Question: What about the Activity (RAW264.7 [22]) of the same molecule?
Answer: The Activity was “Active”.

Question: And the Activity (RAW264.7 [23])?
Answer: The Activity was “Active”.

Question: What about the Activity (RAW264.7 [24]) of the same molecule?
Answer: The Activity was “Active”.

Question: What about the Activity (RAW264.7 [25]) of the same molecule?
Answer: Its Activity is “Active”.
